Hit rate of the full screen: of about 11,000 compounds, about 510 (4.6%) were called active. This excerpt belongs to a sample that is enriched for actives. Values without a mark were called inactive.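 How the source made its calls: active means inhibition of at least 40% at 10 µM in either of the two replicates; inactive means the rest.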

The subject of the experiment is intestinal alkaline phosphatase [Mus musculus]. Kind of experiment: mouse intestinal phosphatase enzyme inhibition – biochemical, luminescence, single concentration, confirmation (AID 434971).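 Further: plate controls were DMSO wells with enzyme for no effect and buffer wells lacking enzyme for full effect.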 Conditions: purified mouse IAP, CDP-Star luminescence, 30 min; at 10 µM; stronger effect = higher value. In a few lines:
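System: mouse IAP enzyme; Medium: DEA buffer, ZnCl2, MgCl2; Probe or stimulus: CDP-Star; Doses: compound in DMSO; Incubation: 30 min, room temperature; Signal: luminescence from CDP-Star dephosphorylation; Control set: enzyme-free wells as negative control.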
Regarding `O=C1NC(=O)N(Cc2ccco2)C(=O)/C1=C\c1ccc(-c2ccc(F)cc2)o1`, the inhibition is 83.5% (active). As to `Cc1cc(C)cc(NC(=S)NC2CC3CCCC(C2)N3Cc2cccs2)c1` (centres undefined), the inhibition was -150%. With `COc1ccc(N2C(=O)/C(=C/c3ccco3)C(=O)NC2=S)cc1` the figure was 43.2% (active); with `O=C1NC(=O)N(Cc2ccco2)C(=O)/C1=C\c1cccn1CCOc1ccccc1`, 50.6% (active).

The values above are taken from PubChem BioAssay AID434971 (Sanford-Burnham Center for Chemical Genomics, 2010).
